Data from ChEMBL document CHEMBL2057143, “Identification of a class of novel tubulin inhibitors” (J Med Chem, 2012).
Calls of active or inactive are those of the source. The rule behind the calls is not given here.

Assays:
Tubulin (Homo sapiens) [1] = biological target: T1, Tubulin (Homo sapiens) (UniProt P68371+Q9H4B7+P0DPH7+P68366+Q13509+Q71U36+P04350+Q3ZCM7+P07437+P68363+Q9BQE3+Q6PEY2+Q13885+Q9BVA1+Q9BUF5); assay: Inhibition of tubulin polymerization in human SKBR3 cells assessed as decrease in microtubule density at 0.5 to 1 uM after 12 hrs by fluorescence microscopic analysis; type: cell-based; conditions: SK-BR-3
In short: (§1)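 SKBR-3 cells in chamber slides were grown to 70% confluence, then treated with 0.5 or 1 μM compound for 12 and 24 h; untreated cells and 0.05 μM nocodazole served as controls. Cells were fixed in 4% paraformaldehyde, permeabilized with 0.2% Triton X-100 and blocked with 2% goat serum. They were stained with biotinylated anti-tubulin (1:200, overnight 4 °C) plus Alexa Fluor 488 streptavidin and imaged by fluorescence microscopy.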

Tubulin (Homo sapiens) [2] = biological target: T1, Tubulin (Homo sapiens); assay: Inhibition of tubulin polymerization in human SKBR3 cells assessed as microtubule disorganization at 0.5 to 1 uM after 24 hrs by fluorescence microscopic analysis; type: cell-based; conditions: SK-BR-3; in short: as §1
Tubulin (Homo sapiens) [3] = biological target: T1, Tubulin (Homo sapiens); assay: Inhibition of tubulin polymerization in human SKBR3 cells assessed as microtubule disorganization at 0.5 to 1 uM after 12 hrs by fluorescence microscopic analysis; type: cell-based; conditions: SK-BR-3; in short: as §1
Tubulin (Homo sapiens) [4] = biological target: T1, Tubulin (Homo sapiens); assay: Inhibition of tubulin polymerization in human SKBR3 cells assessed as decrease in microtubule density at 0.5 to 1 uM after 24 hrs by fluorescence microscopic analysis; type: cell-based; conditions: SK-BR-3; in short: as §1
Bos taurus [5] = species on record: Bos taurus; assay: Inhibition of bovine brain tubulin polymerization after 20 mins by spectrophotometric analysis
SK-BR-3 [6] = assay: Binding affinity to beta-tubulin in human SKBR3 cell lysate at 25 uM after 30 mins by mass spectrometric analysis; type: cell-free
In short: (§2)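 SKBR-3 cells (1.0 × 10^7) were lysed in NP-40 buffer with protease inhibitors and sonicated. Lysate was incubated with biotinylated probe (25 μM final) for 1 h at room temperature, then with neutravidin resin for 30 min. After five binding-buffer washes, bound proteins were eluted with buffer containing compound at 25 and 50 μM. Resin was boiled in SDS buffer. Samples were run on SDS-PAGE and silver-stained; bands were trypsin-digested in-gel and analysed by LC-QTOF/MS.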

SK-BR-3 [7] = assay: Growth inhibition of human SKBR3 cells after 48 hrs by MTT assay; type: functional, cell-based; conditions: SK-BR-3, 48 h
In short: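 Cells were seeded for 24 h, then exposed to a range of compound concentrations (DMSO ≤0.1% final) for 48 h. MTT (0.5 mg/mL) was added for 2 h, formazan was dissolved in DMSO and A570 read. Six replicates; IC50 from nonlinear regression.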

SK-BR-3 [8] = assay: Binding affinity to alpha-tubulin in human SKBR3 cell lysate at 25 uM after 30 mins by mass spectrometric analysis; type: cell-free; in short: as §2
[9] = biological target: Heat shock protein beta-1 (Homo sapiens) (UniProt P04792); assay: Binding affinity to Hsp27 in human SKBR3 cell lysate at 25 uM after 30 mins by mass spectrometric analysis; type: cell-free; conditions: SK-BR-3; in short: as §2
Chain of Heat shock protein beta-1 (Homo sapiens) (P04792 whole entry): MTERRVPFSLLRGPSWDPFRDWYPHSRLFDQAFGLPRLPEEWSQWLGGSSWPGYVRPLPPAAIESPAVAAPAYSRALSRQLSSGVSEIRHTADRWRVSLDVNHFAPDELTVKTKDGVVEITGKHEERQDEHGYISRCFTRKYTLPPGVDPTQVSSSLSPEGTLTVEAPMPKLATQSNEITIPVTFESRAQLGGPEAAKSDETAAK

SK-BR-3 [10] = assay: Binding affinity to pure alpha-tubulin in human SKBR3 cell lysate at 25 to 50 uM after 1 hr by Western blot analysis; type: cell-free
In short: (§3)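 Pure proteins, 10 μM bovine brain tubulin or recombinant Hsp27, were tested in separate experiments. Each was incubated with 2 μM biotinylated probe for 1 h at room temperature, then with neutravidin resin for 30 min. After five washes with binding buffer, bound protein was eluted twice with buffer containing compound at 25 and 50 μM. Eluates and resin were denatured, run on SDS-PAGE, transferred to PVDF and probed with α-/β-tubulin or Hsp27 antibodies.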

Bos taurus [11] = species on record: Bos taurus; assay: Binding affinity to bovine brain tubulin at 2 uM after 1 hr by SDS-PAGE analysis in preincubated with 10 uM paclitaxel
In short: (§4)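 Bovine brain tubulin (10 μM) was preincubated with 10 μM colchicine or paclitaxel for 1 h at room temperature. It was then incubated with 2 μM biotinylated probe in binding buffer for 1 h at room temperature and loaded onto a neutravidin resin column for 30 min. The resin was washed five times with binding buffer, then twice with buffer containing compound (25, 50 μM). Eluates and resin were analysed by SDS-PAGE and Western blot with tubulin antibody.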

Bos taurus [12] = species on record: Bos taurus; assay: Binding affinity to bovine brain tubulin at 2 uM after 1 hr by SDS-PAGE analysis in preincubated with 10 uM colchicine; in short: as §4
[13] = biological target: Heat shock protein beta-1 (Homo sapiens) (UniProt P04792); assay: Binding affinity to pure Hsp27 in human SKBR3 cell lysate at 25 to 50 uM after 1 hr by Western blot analysis; type: cell-free; conditions: SK-BR-3; in short: as §3
SK-BR-3 [14] = assay: Binding affinity to pure beta-tubulin in human SKBR3 cell lysate at 25 to 50 uM after 1 hr by Western blot analysis; type: cell-free; in short: as §3
[15] = biological target: Heat shock protein beta-1 (Homo sapiens) (UniProt P04792); assay: Binding affinity to pure Hsp27 in human SKBR3 cell lysate at 2 uM after 1 hr by Western blot analysis; conditions: SK-BR-3
[16] = biological target: Heat shock protein beta-1 (Homo sapiens) (UniProt P04792); assay: Inhibition of Hsp27 phosphorylation in human SKBR3 cells at 0.5 to 1 uM after 24 hrs by Western blot analysis; conditions: SK-BR-3
[17] = biological target: Heat shock protein beta-1 (Homo sapiens) (UniProt P04792); assay: Induction of Hsp27 phosphorylation in human SKBR3 cells at 50 to 100 nM after 24 hrs by SDS-PAGE analysis; type: cell-based; conditions: SK-BR-3
In short: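 SKBR-3 cells were treated for 24 h with 50 and 100 nM nocodazole, with compound or KRIBB3 run alongside. Lysates (50 μg protein) were separated on 12% SDS-PAGE and transferred to PVDF. Membranes were blocked 1 h and probed for pSer78 Hsp27, with total Hsp27 and actin as loading controls, then detected by HRP secondary and ECL.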

`Cc1ccc(C)c(COc2cc(NC(=O)c3ccc4c(c3)OCO4)ccc2N(C)S(C)(=O)=O)c1` was tested, and the inhibition (Tubulin (Homo sapiens) [1]) was “Active”, the inhibition (Tubulin (Homo sapiens) [2]) was “Active” and the inhibition (Tubulin (Homo sapiens) [3]) was “Active”. For the same compound, the inhibition (Tubulin (Homo sapiens) [4]) was “Active” and the inhibition (Bos taurus [5]) was “Dose-dependent effect”.

With `Cc1ccc(C)c(COc2cc(NC(=O)c3ccc4c(c3)OCO4)ccc2N(CCCCCCNC(=O)CCCC[C@H]2SC[C@H]3NC(=O)N[C@H]32)S(C)(=O)=O)c1` the Activity (SK-BR-3 [6]) was “Active”, the IC50 (SK-BR-3 [7]) was 2 µM and the Activity (SK-BR-3 [8]) was “Active”. For the same compound, the Activity [9] was “Active”, the Activity (SK-BR-3 [10]) was “Active” and the Activity (Bos taurus [11]) was “Active”. The Activity (Bos taurus [12]) was “inactive”, the Activity [13] was “Active” and the Activity (SK-BR-3 [14]) was “Active”.

Compound `Cc1ccc(C)c(COc2cc(NC(=O)Cc3ccccc3)ccc2N(C)S(C)(=O)=O)c1` has an IC50 (SK-BR-3 [7]) of 121 µM.

For `CN(c1ccc(NC(=O)c2ccc3c(c2)OCO3)cc1OCc1ccccc1)S(C)(=O)=O`, the IC50 (SK-BR-3 [7]) was 62.9 µM.

With `CCc1cc(-c2oncc2-c2ccc(OC)cc2)c(O)cc1OC` the Activity [15] was “Active” and the inhibition [16] was “Active”.

`COC(=O)Nc1nc2cc(C(=O)c3cccs3)ccc2[nH]1` was tested, and the Activity [17] was “Active”.
